Published values from different studies.
Protocols differ between the studies behind these lines.
Target: Serine/threonine-protein kinase TBK1 (TBK1, Homo sapiens, UniProt Q9UHD2)
Residues used in one study (Q9UHD2 1-729): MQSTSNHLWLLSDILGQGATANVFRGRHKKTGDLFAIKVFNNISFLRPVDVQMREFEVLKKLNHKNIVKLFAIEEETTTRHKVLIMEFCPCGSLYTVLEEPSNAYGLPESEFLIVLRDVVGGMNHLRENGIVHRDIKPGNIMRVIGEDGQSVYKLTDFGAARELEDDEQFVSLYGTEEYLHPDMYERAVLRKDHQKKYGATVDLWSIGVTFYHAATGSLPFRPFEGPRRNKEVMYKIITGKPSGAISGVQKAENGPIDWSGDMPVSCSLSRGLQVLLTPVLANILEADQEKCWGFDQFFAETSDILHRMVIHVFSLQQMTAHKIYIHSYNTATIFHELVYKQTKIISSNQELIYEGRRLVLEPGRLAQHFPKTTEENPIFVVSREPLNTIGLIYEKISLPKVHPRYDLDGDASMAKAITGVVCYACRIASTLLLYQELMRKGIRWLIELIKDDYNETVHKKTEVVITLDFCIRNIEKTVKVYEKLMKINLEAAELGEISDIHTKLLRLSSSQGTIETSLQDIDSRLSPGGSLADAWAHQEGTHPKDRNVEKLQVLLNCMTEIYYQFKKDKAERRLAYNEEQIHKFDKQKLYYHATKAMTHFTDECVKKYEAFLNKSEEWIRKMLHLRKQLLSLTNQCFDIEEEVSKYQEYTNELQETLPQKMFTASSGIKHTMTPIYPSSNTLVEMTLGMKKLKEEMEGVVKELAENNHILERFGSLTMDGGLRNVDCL

Cc1ccc(Nc2nccc(N(C)c3ccc4c(C)n(C)nc4c3)n2)cc1S(N)(=O)=O
inhibition (enzyme activity, inhibitor; 0.3 µM): 22%

Cc1nn(CC(F)(F)F)cc1Nc1ncc(C2CC2)c(NCc2ccc(S(N)(=O)=O)cc2)n1
remaining activity (enzyme activity, inhibitor, radiometric; 1 µM): 10%

CCN1CCN(Cc2ccc(NC(=O)c3ccc(C)c(Oc4ccnc5[nH]ccc45)c3)cc2C(F)(F)F)CC1
inhibition (target engagement in cells, inhibitor, chemoproteomics; Huh-7; 10 µM): -24.4%

CN1CC(Oc2cnc(C#N)cc2-c2ccn3nc(NC(=O)C4CC4)cc3c2)C1
inhibition (enzyme activity, inhibitor; 1 µM): 3%

Cc1nn(CC(F)(F)F)cc1Nc1nccc(NCCc2cnc[nH]2)n1
remaining activity (enzyme activity, inhibitor, radiometric; 1 µM): 87%

COCCOc1nc(-c2ccc(Cl)nc2)nc2c1CN(C(=O)c1ncn3ccccc13)CC2
remaining binding (cell-free assay, competition with immobilised ligand; 0.1 µM): 68%

Nc1ncnc2occ(-c3ccc(NC(=O)Nc4cc(C(F)(F)F)ccc4F)cc3)c12
remaining signal (cell-free assay, inhibitor; 20 µM): 23%

Cc1noc([C@H]2C[C@@H](c3ccc(C(F)(F)F)cc3)CN(C(=O)N3CCS(=O)(=O)C3)C2)n1
remaining binding (cell-free assay, competition with immobilised ligand; 1 µM): 68%

O=C(NCCCNc1ccnc(Nc2cccc(NC(=O)N3CCCC3)c2)n1)C1CCC1
remaining activity (enzyme activity, inhibitor, radiometric; 1 µM): 36%

COc1cc2ncnc(Nc3ccc(Oc4ccccc4)cc3C)c2cc1OC
inhibition (enzyme activity, inhibitor; 1 µM): 4%

CO[C@@H](C)c1c(Nc2ccc([C@@H](N(C)C(=O)C3CCS(=O)(=O)CC3)C(F)(F)F)cc2)cnc2cc(Cl)nn12
remaining binding (cell-free assay, competition with immobilised ligand; 1 µM): 77%

Cc1nn(CC(F)(F)F)cc1Nc1ncc(C2CC2)c(NCCCNC(=O)C2CCC2)n1
remaining activity (enzyme activity, inhibitor, radiometric; 1 µM): 4%

O=C(NS(=O)(=O)c1ccc(NCC2CCOCC2)c([N+](=O)[O-])c1)c1ccc(N2CCN(Cc3ccc(C(F)(F)F)cc3-c3ccc(Cl)cc3)CC2)cc1Oc1cnc2[nH]ccc2c1
remaining binding (cell-free assay, competition with immobilised ligand; 1 µM): 74%

CNC(=O)c1cc(Oc2ccc(NC(=O)Nc3ccc(Cl)c(C(F)(F)F)c3)cc2)ccn1
inhibition (enzyme activity, inhibitor; 10 µM): 10%

CN(C)C1CCN(CC#Cc2nn(C3CCCC3)c3nc(NCc4ccccc4)ncc23)C1 (centres unmarked)
inhibition (enzyme activity, inhibitor, FRET; 10 µM): 10%

Cc1nn(CC(F)(F)F)cc1Nc1ncc(C2CC2)c(NCCc2c[nH]cn2)n1
remaining activity (enzyme activity, inhibitor, radiometric; 1 µM): 81%

CCN(CC)CCNC(=O)c1c(C)[nH]c(/C=C2\C(=O)Nc3ccc(F)cc32)c1C
inhibition (enzyme activity, inhibitor; 0.3 µM): 42%

NS(=O)(=O)c1ccc(CNc2nc(Nc3cccc(NC(=O)N4CCCC4)c3)ncc2C2CC2)cc1
remaining activity (enzyme activity, inhibitor, radiometric; 1 µM): 6%

c1ccc(CNc2nc(N3CCOc4ccccc43)nc3c2CCCC3)cc1
inhibition (target engagement in cells, inhibitor, chemoproteomics; 20 mM): 3.3%

NS(=O)(=O)c1ccc(CNc2ccnc(Nc3cccc(CN4CCOCC4)c3)n2)cc1
remaining activity (enzyme activity, inhibitor, radiometric; 1 µM): 33%

Cc1cc(NC(=O)c2cccc3cc(-c4cccc5[nH]nc(N)c45)ccc23)ccc1F
activity vs control (enzyme activity, inhibitor; 0.1 µM): 109%

O=C1CCc2cc(Nc3cc(OC4CCOCC4)c([N+](=O)[O-])cc3Cl)ccc2N1
remaining binding (cell-free assay, competition with immobilised ligand; 1 µM): 100%

CCCS(=O)(=O)Nc1ccc(F)c(C(=O)c2c[nH]c3ncc(-c4ccc(Cl)cc4)cc23)c1F
inhibition (enzyme activity, inhibitor; 1 µM): < 10%

CCCCNc1ncc2c(-c3ccc(F)cc3)nn(C[C@H]3CC[C@H](N)CC3)c2n1
inhibition (target engagement in cells, inhibitor, chemoproteomics; 20 mM): 9.8%

COc1cc(Nc2c(C#N)cnc3cc(OCCCN4CCN(C)CC4)c(OC)cc23)c(Cl)cc1Cl
remaining signal (cell-free assay; 0.5 µM): 65.7%

O=C(NCCCC1CCCCC1)c1ccc(CNC(=O)c2cnn(-c3ccccc3)c2C(F)(F)F)cc1
remaining binding (cell-free assay, competition with immobilised ligand; 0.1 µM): 100%

COc1cc(/C=C/C(=O)CC(=O)/C=C/c2ccc(O)c(OC)c2)ccc1O
activity vs control (enzyme activity, inhibitor; 1 µM): 74%

O=C1Nc2ccc(Cl)cc2C1=Cc1cc(Cl)c(O)c(Cl)c1
remaining signal (cell-free assay; 0.5 µM): 86.8%

C[C@@H](c1cccc(C#N)c1)n1cc(Cl)cc(C(N)=O)c1=N
remaining binding (cell-free assay, competition with immobilised ligand; 1 µM): 89%

c1cc(CN2CCOCC2)cc(Nc2nccc(NCCc3cnc[nH]3)n2)c1
remaining activity (enzyme activity, inhibitor, radiometric; 1 µM): 50%

FC(F)(F)Oc1cccc(-c2cnc3ccc(-c4ccncc4)nn23)c1
activity vs control (enzyme activity, inhibitor, radiometric; 1 µM): 92%

Cc1cc(NC(=O)c2cccc(S(F)(F)(F)(F)F)c2)cc(-n2ccn3nc(-c4cccnc4)cc23)c1
remaining binding (cell-free assay, competition with immobilised ligand; 1 µM): 49.7%
